High-throughput results from PubChem.
This is a sample that favours compounds with a hit; in the whole collection about 2.2% have one here.
697 NFkB inh: inhibitors of PMA/ionomycin-induced NF-kB reporter, 697 cells, primary screen, B-cell NF-kB inhibitor project, cell-based, luminescence, uHTS; 697 B-cell NF-kB luciferase reporter, 16 h; inhibition, % at 4 µM; hit rate 0.33% among 330,000; AID 435022, 2010; in the data active means inhibition above about 35%
NR2E3 ag-1: NR2E3 agonists in two-hybrid cells, primary screen, cell-based, luminescence, CHO-S, Gal4-NCOR/VP16-NR2E3; Photoreceptor-specific nuclear receptor (Homo sapiens), Q9Y5X4; luciferase; inhibition of corepressor binding, % at 3.98 µM; hit rate 0.35% among 360,000; AID 602229, 2012;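 active means inhibition above the mean of all tested compounds plus 3 SD, cut at about 70% in these data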;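 further: higher means lower luciferase signal from less NR2E3 corepressor binding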
Target sequence (Q9Y5X4 whole entry, looked up, the tested form may be a part): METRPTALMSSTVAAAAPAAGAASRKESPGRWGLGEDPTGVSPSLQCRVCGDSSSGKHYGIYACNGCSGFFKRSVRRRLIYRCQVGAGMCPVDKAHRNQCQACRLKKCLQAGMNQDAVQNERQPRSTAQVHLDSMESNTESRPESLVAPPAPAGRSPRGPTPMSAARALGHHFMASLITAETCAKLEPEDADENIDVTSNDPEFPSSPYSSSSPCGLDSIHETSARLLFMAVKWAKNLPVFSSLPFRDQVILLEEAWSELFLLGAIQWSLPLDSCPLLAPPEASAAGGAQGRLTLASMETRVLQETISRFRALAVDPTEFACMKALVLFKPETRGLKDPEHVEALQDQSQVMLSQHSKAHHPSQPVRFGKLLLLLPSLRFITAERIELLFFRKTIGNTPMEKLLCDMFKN
miR122 inh: miR-122 Renilla sensor signal increase in Huh7, primary screen, miR-122 inhibitor project, cell-based, single point, plate reader; Huh7 miR-122 Renilla luciferase sensor, 48 h; neutral wells = 0, positive control = 100; activation (reporter increase), % at 12.5 µM; hit rate 0.3% among 340,000; AID 602342, 2012;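 active means mean replicate activation score at least 90 and every replicate individually at or above 90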;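 further: higher luciferase means less miR-122 activity so hits act as miR-122 inhibitors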
NR2E3 ag-2: inhibitors of NR2E3-RetCOR corepressor binding, primary screen, NR2E3 agonist project, biochemical, TR-FRET, GST-NR2E3, biotin-RetCOR; inhibition of corepressor binding, % at 4.78 µM; hit rate 0.12% among 320,000; 1536-well; Photoreceptor-specific nuclear receptor (Homo sapiens), Q9Y5X4;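 active means percent inhibition above the cutoff of mean plus 3 SD of all tested compounds, set per screening campaign, cut at about 20% in these data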
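Material: NR2E3–RetCOR corepressor complex | Quantity: 1.35 nM GST-tagged NR2E3 final | Schedule: 5 h at 4 °C | Replication: Singlicate compound wells | Reagent: RetCOR corepressor, biotinylated, 7 nM | Controls: Biotin wells as high control, 0.6% DMSO wells as low control | Signal: TR-FRET, Eu(K)-anti-GST donor, streptavidin-D2 acceptor, ex 340, em 617/671 nm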
Jurkat NFkB inh: inhibitors of induced NF-kB luciferase reporter, primary screen, TCR NF-kB activation inhibitor project, cell-based, luminescence, uHTS | Jurkat, PMA/ionomycin-induced NF-kB luciferase reporter | inhibition, % at 4 µM | hit rate 0.53% among 330,000; in the data active means inhibition above about 50%
FGF22 binding: binders of human FGF22 protein, primary screen, FGF22 synaptogenesis inhibitor project, biophysical, thermal shift, single point. recombinant FGF22 thermal shift, SYPRO orange fluorescence; percent of sucrose octasulfate shift, DMSO zero. activity (Tm shift, normalised), % at 9.99 µM. hit rate 1.5% among 340,000;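 active means mean Tm shift, scaled 0 neutral to 100 positive control, at about 1.3% or above, every replicate too, limit read from the data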
Target sequence (Q9HCT0 whole entry, looked up): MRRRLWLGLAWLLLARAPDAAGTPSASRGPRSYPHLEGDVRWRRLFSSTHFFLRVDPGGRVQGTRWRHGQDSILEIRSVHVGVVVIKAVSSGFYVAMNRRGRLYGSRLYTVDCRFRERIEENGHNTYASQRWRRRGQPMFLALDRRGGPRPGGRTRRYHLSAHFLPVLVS
697 NFkB conf: PMA/ionomycin-induced NF-kB reporter inhibitors, 697 retest, confirmation, B-cell NF-kB inhibitor project, cell-based, luminescence, single concentration. shares compounds with 697 NFkB inh. 697 B-cell NF-kB luciferase, 16 h. inhibition, % at 4 µM. hit rate 35% among 2,000. AID 449746, 2010; in the data active means inhibition mostly above about 28%, no sharp cut-off; inactive means mostly below about 22%
Hits are given with their value; – = inactive; · = no result given.

SMILES | 697 NFkB inh | NR2E3 ag-1 | miR122 inh | NR2E3 ag-2 | Jurkat NFkB inh | FGF22 binding | 697 NFkB conf
CCCn1nc(Oc2nc(NCC)nc(NC(C)C)n2)ccc1=O | 62 | – | – | – | – | · | –
COc1ccc2nc(NC(=O)c3ccccc3C(=O)O)sc2c1 | – | – | · | – | – | – | ·
O=C(N/N=C(\c1ccccc1)c1ccccn1)c1ccccc1Cl | – | – | – | – | – | – | ·
CN1CCN(C(=S)NC(=O)/C=C/c2ccccc2)CC1 | – | – | · | – | – | · | ·
COc1ccccc1NC(=O)N1C[C@H]2[C@@H](c3ccccc31)[C@H](CO)N2C(C)=O | · | · | – | · | · | – | ·
CCN(CC(=O)Nc1c(F)cccc1F)C(=O)C1(c2ccccc2)CC1 | 49.8 | – | – | – | – | – | 19.2
Cc1ccc(NC(=O)c2cccc(OCc3c(C)noc3C)c2)c(C)c1 | – | – | – | – | – | · | ·
Cc1c(CCC(=O)N2CCC[C@H]2C(=O)O)c(=O)oc2cc3oc4c(c3cc12)CCCC4 | 60 | – | – | – | – | · | 42
Cc1cc(C(=O)Nc2cccc3c2O[C@H](CN(C)S(=O)(=O)c2cccs2)[C@@H](C)CN([C@H](C)CO)C3=O)n(C)n1 | · | · | – | · | · | – | ·
CCCC(c1c(C)n(C)n(-c2ccccc2)c1=O)c1c(C)n(C)n(-c2ccccc2)c1=O | 40 | – | – | – | – | · | –
O=C(CC1CC1)Nc1ccc2c(c1)[C@@H]1C[C@@H](CC(=O)N3CCCCC3)O[C@@H](CO)[C@@H]1O2 | · | · | – | · | · | – | ·
CCOc1ccccc1N(CC(=O)Nc1cccnc1)S(C)(=O)=O | – | – | – | – | – | · | ·
COc1cc(/C=C2/CC/C(=C/c3ccc(O)c(OC)c3)C2=O)ccc1O | 36 | – | · | – | – | – | –
COc1ccc(S(=O)(=O)N(C)C[C@H]2OCCCC[C@H](C)Oc3ccc(NC(=O)Cc4ccccc4)cc3C(=O)N([C@H](C)CO)C[C@@H]2C)cc1 | · | · | – | · | · | – | ·
O=C(C[C@H]1CC[C@@H]2[C@H](COC[C@@H](O)CN2Cc2ccccc2)O1)NCc1ccccc1Cl | · | · | – | · | · | – | ·
CN1c2ccc(C#Cc3cccnc3)cc2[C@H]2[C@H](CCN2C(=O)C2CCCCC2)[C@@H]1CO | · | · | – | · | · | – | ·
Cc1cccc(C(=O)n2c(=S)nc3cc(C)ccn32)c1 | – | – | – | – | – | – | –
N/C(=N\OC(=O)/C=C/c1ccccc1Cl)c1ccccn1 | – | – | · | – | – | – | –
COc1ccc(C(=O)Nc2ccc(NC(=O)CSc3nnc(-c4ccncc4)n3C)cc2)cc1 | 38 | – | · | – | – | – | –
CCOc1ccccc1NC(=O)C(=O)N/N=C/c1ccc([N+](=O)[O-])cc1 | 39 | – | – | – | – | – | –
COc1ccccc1NC(=O)CCCNC(=O)Cn1cnc2sc(C)c(C)c2c1=O | – | – | – | – | – | – | ·
CCOc1ccc(-c2c[n+]3c(n2-c2ccccc2)CCCCC3)cc1 | 60 | – | · | – | – | – | 54
Cc1ccc(S(=O)(=O)N2CCCCC2CCNC(=O)C(=O)NCc2ccncc2)cc1 (centres undefined) | 53 | – | · | – | – | – | 52
CC(C)Oc1ccc(C(=O)Nc2ccc(N(C)C)cc2)cc1 | 45 | – | · | – | – | – | 36
O=C(O)CCCCCn1c(SCc2cc(=O)n3ccccc3n2)nc2ccsc2c1=O | 36 | – | · | – | – | – | –
SMILES | 697 NFkB inh | NR2E3 ag-1 | miR122 inh | NR2E3 ag-2 | Jurkat NFkB inh | FGF22 binding | 697 NFkB conf
O=C(O)c1cc(N/N=C/c2ccc(-c3ccccc3)cc2)ccc1Cl | · | – | – | · | · | – | ·
COc1ccccc1OCC(=O)Nc1nc2c(s1)CCCC2 | – | – | – | – | – | – | –
Cc1ccn2c(C(=O)c3ccc(Cl)cc3)cnc2c1 | – | – | – | – | – | · | –
CCCCCOc1ccc(NC(=O)C(=O)NCCCn2ccnc2)cc1 | 48 | – | – | – | – | · | 53
CC(=O)N1CCN(C(=O)c2cccc(S(=O)(=O)N3CCN(c4ccc(F)cc4)CC3)c2)CC1 | – | – | · | – | – | – | ·
COc1ccc(NS(=O)(=O)c2cc(NC(=O)c3nn(C)c(=O)c4ccccc34)ccc2OC)cc1 | 37 | – | – | – | – | · | –
O=C(NCC1CC1)[C@H]1[C@H](CO)[C@H]2Cn3c(ccc(C4=CCCC4)c3=O)[C@H]2N1Cc1ccccc1F | · | · | · | · | · | – | ·
Cc1ccc(CC(=O)Nc2nc3c(s2)CCCC3)cc1 | – | – | – | – | – | · | –
CSc1ccc(/C=N/Nc2ccc(Cl)c(C(=O)O)c2)cc1 | – | – | · | – | – | – | –
C[C@@H]1CN([C@H](C)CO)C(=O)c2cc(NC(=O)c3ccncc3)ccc2O[C@H]1CN(C)S(=O)(=O)c1cn(C)cn1 | · | · | – | · | · | – | ·
CC(=O)Nc1nc(C)c(-c2csc(Nc3cccc([N+](=O)[O-])c3)n2)s1 | 45 | – | – | – | – | · | –
Cc1csc(NC(=O)CCc2c(C)nc3cc(-c4ccc(Cl)cc4)nn3c2C)n1 | 42 | – | – | – | – | – | 42
Cc1ccc2nc(-c3ccccc3N)[nH]c2c1 | – | – | – | – | – | – | –
CCOc1ccc2[nH]c3c(N4CCN(c5ccccn5)CC4)ncnc3c2c1 | 45 | – | – | – | – | · | –
O=C(NCc1ccccc1)c1ccc(C(=O)N(C2CCCCC2)C2CCCCC2)cc1 | 35 | – | – | – | – | · | –
COc1ccccc1S(=O)(=O)N[C@H]1CC[C@H](CCNC(=O)C2CC2)O[C@H]1CO | · | · | · | · | · | – | ·
N=c1c2c(-c3ccccc3)c(-c3ccccc3)n(Cc3ccco3)c2ncn1CCO | – | – | – | – | – | · | ·
N#CC(c1ccc(F)cc1)c1ccc(C(=O)c2ccc(F)cc2)cc1 (centres undefined) | – | – | – | – | – | · | ·
O=C(C[C@H]1CC[C@@H]2[C@H](COC[C@H](O)CN2Cc2ccncc2)O1)NCc1ccncc1 | · | · | – | · | · | – | ·
COc1ccccc1CNC(=O)c1cccc(S(=O)(=O)N2CCN(c3ccc(F)cc3)CC2)c1 | – | – | – | – | – | – | ·
Cc1ccc(C)c(-n2nnnc2Sc2nnnn2-c2ccccc2)c1 | 35 | – | – | – | – | · | 33
CN(C)CC#Cc1ccc([C@@H]2[C@@H](CO)N3CCCCN(S(=O)(=O)c4ccccc4F)C[C@@H]23)cc1 | · | · | – | · | · | – | ·
